The list is not random: actives were taken first. Their share in the collection is about 4%.
UPR XBP1 act: adaptive UPR (XBP1) activation; CHO-XBP1 luciferase reporter, IRE1-XBP1 UPR activation, luminescence; percent of tunicamycin response, DMSO as zero; activation, % at 20 µM; 0.33% of 330,000 active; AID 463104;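 active means versus positive control, 20 µM dose yields 30% or more activation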
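Signal: luciferase luminescence; Assay system: CHO-XBP1 luciferase reporter cells; Amount: one thousand reporter cells per well; Dosing: 20 µM single concentration, DMSO 1%; Benchmarks: high control tunicamycin 10 µg/mL final, low control DMSO vehicle only; Schedule: 6 h compound exposure at 37 °C, 5% CO2; Evaluation: percent activation relative to tunicamycin reference.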
Mdm2-MdmX inh: disrupts the human Mdm2-MdmX interaction; 3% of 330,000 active; AID 485346; SaOS-2 split-luciferase Mdm2/MdmX complementation, luminescence; O15151+Q00987; inhibition, % at 8 µM;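 active means inhibition of at least 50% at 8 µM in the primary screen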
UPR CHOP act: apoptotic UPR (CHOP) activation | AID 449763 | CHO-CHOP luciferase reporter, luminescence; percent of tunicamycin response over DMSO baseline | activation, % at 10 µM | 0.34% of 330,000 active;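 active means at 10 µM dose, activation of 40% or more, normalized to positive control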
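measured by = luciferase luminescence | assay system = CHO-CHOP cells, stable luciferase reporter of PERK-eIF2a-CHOP signalling | amount = 500 reporter cells seeded per well | timing = 6 h compound exposure at 37 °C after overnight seeding | controls = positive tunicamycin 10 µg/mL, negative DMSO alone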
Exocytosis inh: lytic granule exocytosis inhibition. TALL-104 LAMP-1 surface exposure, flow cytometry; cells stimulated with thapsigargin and PMA. 0.66% of 360,000 active. inhibition, % at 10 µM;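 active means inhibition above about 55%, limit read from the data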
ABHD5-PLIN5 inh: blocks binding of human ABHD5 to perilipin-5; inhibition, % at 4 µM; Split G. princeps luciferase complementation, luminescence, 4 h; Q00G26+Q8WTS1; AID 602281; 0.78% of 360,000 active;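 active means inhibition above the mean inhibition across every tested compound plus 3 SD, cut at about 22% in these data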
Target sequence (Q00G26 whole entry, looked up): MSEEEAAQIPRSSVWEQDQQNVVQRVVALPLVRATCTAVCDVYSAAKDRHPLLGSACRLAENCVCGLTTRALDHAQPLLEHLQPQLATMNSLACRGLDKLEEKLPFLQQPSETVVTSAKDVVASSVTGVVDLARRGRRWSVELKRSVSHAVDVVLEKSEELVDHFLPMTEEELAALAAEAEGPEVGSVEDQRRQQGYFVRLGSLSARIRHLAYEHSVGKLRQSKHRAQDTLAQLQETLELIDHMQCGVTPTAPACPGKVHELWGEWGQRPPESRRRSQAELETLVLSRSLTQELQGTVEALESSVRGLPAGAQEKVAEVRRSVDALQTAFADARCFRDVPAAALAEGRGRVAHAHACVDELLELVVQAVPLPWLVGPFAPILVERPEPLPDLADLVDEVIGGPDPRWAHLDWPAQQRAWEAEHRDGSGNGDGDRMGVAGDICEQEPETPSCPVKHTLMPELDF
Target sequence (Q8WTS1 whole entry, looked up): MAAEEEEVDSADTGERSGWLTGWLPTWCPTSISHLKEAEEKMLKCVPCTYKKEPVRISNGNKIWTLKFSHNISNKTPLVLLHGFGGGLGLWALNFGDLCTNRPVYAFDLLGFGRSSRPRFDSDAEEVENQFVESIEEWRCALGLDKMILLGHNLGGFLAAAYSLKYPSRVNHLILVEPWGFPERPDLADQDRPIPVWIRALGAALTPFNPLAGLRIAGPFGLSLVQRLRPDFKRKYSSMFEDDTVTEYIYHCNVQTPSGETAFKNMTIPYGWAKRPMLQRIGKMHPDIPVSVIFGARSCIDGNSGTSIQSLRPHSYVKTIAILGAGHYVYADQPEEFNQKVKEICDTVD
Mdm2-MdmX conf: human Mdm2/MdmX binding inhibition, confirmed | luminescent assay | AID 489028 | shares compounds with Mdm2-MdmX inh | 55% of 10,000 active | inhibition, % at 8 µM; in the data active means inhibition above about 40%
Full FLuc ctr: counter-screen for Mdm2/MdmX inhibitors: full-length luciferase. shares compounds with Mdm2-MdmX inh. SaOS-2 full-length luciferase counterscreen, luminescence. inhibition, % at 8 µM. 77% of 6,200 active. AID 504607;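 active means mean inhibition at 8 µM reaching about 37%, which flags the compound as non-specific, limit read from the data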;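 further: p53-null SaOS-2 cells with luciferase driven by a doxycycline-inducible promoter; compound on cells about two nights before reading with doxycycline added after day one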
Numbers stand for hits; i = inactive; nt = no result shown.

SMILES	UPR XBP1 act	Mdm2-MdmX inh	UPR CHOP act	Exocytosis inh	ABHD5-PLIN5 inh	Mdm2-MdmX conf	Full FLuc ctr
COc1ccc([N+](=O)[O-])cc1N(CC(O)CN(C)C)S(=O)(=O)c1ccccc1 (configuration not stated)	i	i	i	i	i	nt	nt
CC(=O)N/C(=C/c1ccc2c(c1)OCO2)C(=O)N1CCOCC1	i	i	i	i	i	nt	nt
CCN1C(=O)c2cccc3c(S(=O)(=O)Nc4ccccn4)ccc1c23	i	75	i	i	i	46	68
CCOc1ccc(C(C)=O)cc1N1C(=O)C2C3C=CC(C3)C2C1=O (configuration not stated)	i	i	i	i	i	nt	nt
O=C(Nc1ccc(C(=O)O)cc1)Nc1ccc([N+](=O)[O-])cc1	i	i	i	i	i	nt	nt
Cc1cccc(NC(=O)c2cc(NC(=O)C3CCCCC3C(=O)O)ccc2N2CCOCC2)c1 (configuration not stated)	i	i	i	i	i	nt	nt
CCCCSc1nnc2n(CCc3ccccc3)c(=O)c3c4c(sc3n12)COC(C)(C)C4	i	55.3	i	i	i	i	nt
O=C(CCN1C(=O)/C(=C/c2ccc(F)cc2)SC1=S)NCCc1ccc(O)cc1	i	87	i	i	i	66	42
O=C(Nc1ccc(N2CCN(C(=O)c3ccccc3F)CC2)cc1)c1cncc(Br)c1	i	63	i	i	i	62	i
O=C(c1cc(S(=O)(=O)N2CCCC2)c(Cl)cc1Cl)N1CCCC1	i	i	i	i	i	nt	nt
COc1ccccc1C(=O)NNC(=O)c1cccc([N+](=O)[O-])c1	i	i	i	i	i	nt	nt
CCN(CC)c1ccc(-n2c(C)c(C(C)=O)c(C(C)=O)c2C)cc1	i	i	i	i	i	nt	nt
CCCOc1ccc(CNC(=O)c2ccc3nc(N4CCOCC4)sc3c2)cc1	i	51	i	i	i	i	nt
COc1cc(/C=C2/C(=O)CNC2=O)ccc1O	i	i	i	i	i	nt	nt
Cc1ccc(S(=O)(=O)N2CCN(C(=O)c3cc(-c4cccs4)nn3-c3ccccc3)CC2)cc1	i	67.0	i	i	i	41.1	88.0
COCCn1c(SC(C)C(=O)Nc2ncc(Cl)cc2Cl)nc2ccccc21 (configuration not stated)	i	66.7	i	i	i	50.0	57.8
Cc1ccc(C(C)NC(=O)c2cc3cc(Br)ccc3oc2=N)cc1 (configuration not stated)	i	51.2	i	i	i	i	nt
Cc1noc2ncnc(Sc3ccccc3Cl)c12	i	70	i	i	i	i	nt
Cc1cccc(NCc2nc3ccccc3n2Cc2ccccc2)c1	i	i	i	i	i	nt	nt
Cc1cc(-c2nnc(SCC(=O)Nc3ccccc3C(F)(F)F)o2)c(C)n1-c1ccccc1	i	75.5	i	i	i	76.9	103.4
Cc1ccc(Cn2ccsc2=NC(=O)CCl)cc1	i	99	i	i	i	99	59
O=[N+]([O-])c1cccc(NC(=S)Nc2nc(-c3ccccc3Cl)cs2)c1	i	95.7	i	i	i	85.0	62.7
CCC(=O)Nc1nc2ccccc2n1CCN1CCOCC1	i	i	i	i	i	nt	nt
CC[C@@]1(c2ccccc2OC)ON(c2ccccc2C(F)(F)F)C1=O	i	89	i	i	i	80	51
CCOC(=O)C1(CCOc2ccccc2)CCN(Cc2ccc(C(=O)OC)cc2)CC1	i	i	i	i	i	nt	nt
SMILES	UPR XBP1 act	Mdm2-MdmX inh	UPR CHOP act	Exocytosis inh	ABHD5-PLIN5 inh	Mdm2-MdmX conf	Full FLuc ctr
CSc1ccccc1C(=O)NC1CCCN(Cc2ccccc2F)C1 (configuration not stated)	i	i	i	i	i	nt	nt
COc1ccc(-c2c[n+](CC(=O)c3ccccc3)c3n2CCCCC3)cc1	i	i	i	i	i	nt	nt
O=C(NNC(=O)c1cc2cc3ccccc3nc2s1)c1cccc(Cl)c1	i	57	i	i	i	i	109
Nc1ncnc(NCc2ccc(F)cc2)c1[N+](=O)[O-]	i	69	i	i	i	62	i
Cc1ccc(NC2=Nc3ccccc3N3C2=Nc2c(c(C)nn2-c2ccccc2)C3c2ccc(O)c(O)c2)cc1 (configuration not stated)	nt	nt	nt	i	i	nt	nt
CNC(=O)c1c(O)c2cccc3c2n(c1=O)CC3	i	75	i	i	i	54	i
COc1cccc(C2C3=C(N=c4s/c(=C\c5ccccc5O)c(=O)n42)c2ccccc2CC3)c1OC (configuration not stated)	52	95	105	nt	nt	50	53
Cc1ccc(-n2cccc2C(=S)N=P(N(C)C)(N(C)C)N(C)C)cc1	i	72.1	i	i	i	50.3	51.5
CCNC(=S)Nc1cccc([N+](=O)[O-])c1	i	i	i	nt	nt	nt	nt
Brc1ccc2ncnc(NCc3ccco3)c2c1	i	57	i	i	i	i	nt
Cc1c(Cl)cccc1NC(=S)N=Nc1c(O)n(CN2CCOCC2)c2ccccc12	i	82	i	i	nt	63	51
O=C(C[C@H]1C[C@H](C(=O)N2CCCCC2)[C@@]2(CCc3ccccc3)c3[nH]c4cc(-c5ccco5)ccc4c3CCN2C1=O)NCc1cccc(C(F)(F)F)c1	i	i	i	i	i	nt	nt
O=C(Nc1cc(S(=O)(=O)Nc2ccc(Cl)cc2)ccc1N1CCCCC1)c1ccc(F)cc1	i	72	i	i	i	i	nt
COCCCNC(=S)N1CCN(C)CC1	i	i	i	i	i	nt	nt
CC[C@H](C)Cc1cn([C@@H](CCCCN)C(=O)NCCCCCCCCCCC(=O)N2CCNCC2)nn1	i	i	i	i	i	nt	nt
CCOc1ccc2nc(SCC(=O)NCc3ccccc3OC)[nH]c2c1	i	i	i	i	i	nt	nt
C(#Cc1ccccc1)C[N+]1(CC#Cc2ccccc2)CCCCC1	i	i	i	i	i	nt	nt
O=C1c2ccccc2-c2n[nH]c3cccc1c23	i	53	i	i	i	i	nt
COC(=O)c1cc(NC(=O)c2c(Cl)nc3sccn23)cc(C(=O)OC)c1	i	68	i	i	i	i	nt
CCOC(=O)N1CCC(NC(=O)c2cc3c(=O)n(C)c4ccccc4c3n2C)CC1	i	i	i	i	i	nt	nt
Cc1cc(CNC(=O)COc2ccccc2)c2ccccc2n1	nt	nt	nt	i	i	nt	nt

Bioassay records deposited in PubChem BioAssay by several laboratories.
